Screens from PubChem BioAssay.
E-selectin induc: E-selectin induction in HUVECs, primary screen, imaging, HUVEC, immunofluorescence imaging, single point. normalized: neutral wells 0, TNF-alpha wells 100. P16581. activation, % at 7.58 µM. 260,000 compounds, 0.37% hits;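 active = mean E-selectin-positive cell signal at least 10% of the positive control, reached in at least 60% of replicates, without over 20% cell loss; inconclusive = no rule given, readout overlaps actives, possibly toxicity-flagged; inactive = the rest, including those meeting only one limit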
Target sequence (P16581 whole entry, looked up): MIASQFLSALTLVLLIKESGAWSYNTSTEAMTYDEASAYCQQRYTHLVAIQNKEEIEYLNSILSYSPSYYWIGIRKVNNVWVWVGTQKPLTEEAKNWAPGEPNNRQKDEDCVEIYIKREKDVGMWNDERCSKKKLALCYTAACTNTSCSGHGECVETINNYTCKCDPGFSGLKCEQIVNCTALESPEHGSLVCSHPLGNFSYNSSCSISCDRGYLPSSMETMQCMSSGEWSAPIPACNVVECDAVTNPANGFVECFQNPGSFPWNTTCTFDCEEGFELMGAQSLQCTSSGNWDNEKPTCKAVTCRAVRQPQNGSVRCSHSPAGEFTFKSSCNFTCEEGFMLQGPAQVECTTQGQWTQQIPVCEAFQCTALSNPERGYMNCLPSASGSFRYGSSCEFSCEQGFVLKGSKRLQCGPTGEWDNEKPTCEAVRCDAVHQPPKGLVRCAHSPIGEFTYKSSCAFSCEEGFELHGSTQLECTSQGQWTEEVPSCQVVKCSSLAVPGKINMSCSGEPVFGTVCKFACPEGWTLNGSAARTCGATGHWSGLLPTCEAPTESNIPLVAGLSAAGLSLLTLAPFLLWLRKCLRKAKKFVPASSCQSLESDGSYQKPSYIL
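Assay system: HUVEC, human umbilical vein endothelial cells / Amount: 3,000 HUVEC/well / Controls: TNF-alpha positive control, DMSO neutral control / Compound dosing: single concentration / Medium: EGM-2 over gelatin coat / Evaluation: percent E-selectin-positive cells / Signal: immunofluorescence imaging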
Statin myotox sup: suppressors of statin myotoxicity in C2C12 myotubes, primary screen, cell-based, single point, plate reader; C2C12 myotubes + simvastatin, ATP luminescence, 48 h; scaled: DMSO 0, geranylgeraniol control 100; rescue of ATP level, % at 7.49 µM; 330,000 compounds, 0.78% hits; AID 602340, 2012;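 active = mean ATP rescue above about 67%, or every replicate alone reaching that limit, limit read from the data, passing the limit was not always enough; inconclusive = no clear call, values can overlap the other calls; inactive = mean under the limit and some replicate under it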;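 note: myotubes were challenged with 10 µM simvastatin during compound exposure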
DENV2 CPE: inhibitors of DENV2 cytopathic effect, primary screen, cell-based, plate reader, single concentration. CPE inhibition, % at 9.99 µM. DENV2-infected cells, cytopathic effect rescue. 350,000 compounds, 1.7% hits; in the data active = CPE inhibition above about 20%, passing the limit was not always enough; inconclusive = no clear call, values can overlap the other calls; tested in BHK-21 cells;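 note: 0% = median of neutral control wells and 100% = median of positive control wells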
An asterisk follows results filed as active; ? = inconclusive; · = no result shown. An excerpt weighted towards active compounds, which were near 2.2% of everything screened.

SMILES	E-selectin induc	Statin myotox sup	DENV2 CPE
C[C@@H]1CN([C@@H](C)CO)C(=O)c2cc(NS(=O)(=O)c3ccc(F)cc3)ccc2O[C@@H](C)CCCCO[C@H]1CN(C)C(=O)c1ccncc1	-0.1	·	3.5
Cc1noc(C)c1NC(=O)Nc1ccc2c(c1)C(=O)N([C@H](C)CO)C[C@H](C)[C@@H](CN(C)Cc1ccc(Oc3ccccc3)cc1)O2	1.3	3.6	-3.0
CCC(=O)N(C)C[C@H]1Oc2cc(-c3ccc(F)cc3)ccc2S(=O)(=O)N([C@H](C)CO)C[C@@H]1C	-0.2	-45.5	-2.7
C[C@@H]1CN([C@@H](C)CO)C(=O)c2cc(NC(=O)Nc3ccc(C(F)(F)F)cc3)ccc2O[C@H]1CN(C)Cc1ccccc1	1.0	-32.4	5.5
COc1ccc(NC(=O)N(C)C[C@@H]2Oc3c(NS(=O)(=O)c4ccc(OC)cc4)cccc3C(=O)N([C@@H](C)CO)C[C@@H]2C)cc1	0.0	-25.3	6.8
Cc1ccc(-c2cnc3c(c2)C(=O)N([C@H](C)CO)C[C@@H](C)[C@@H](CN(C)C(=O)c2ccccc2)O3)cc1	-0.2	-6.5	68.4*
COc1cccc(C(=O)Nc2ccc(N(C)C)cc2)c1OC	·	90.4*	·
C[C@H]1CN([C@@H](C)CO)C(=O)c2cc(C#CCN(C)C)cnc2O[C@@H]1CN(C)Cc1cccc(C(=O)O)c1	·	-3.6	?
COc1ccc(CN(C)C[C@H]2Oc3ccc(NC(=O)Nc4ccc(C(F)(F)F)cc4)cc3C(=O)N([C@H](C)CO)C[C@H]2C)cc1	0.0	-13.9	12.6
CCS(=O)(=O)N1CCC(C(=O)NCCCN2CCC(Cc3ccccc3)CC2)CC1	·	0.6	·
C[C@H](CO)N1C[C@H](C)[C@@H](CN(C)C(=O)Nc2cccc(F)c2)Oc2cc(C#CC3(O)CCCC3)ccc2S1(=O)=O	-0.1	-57.2	4.6
CCC1(CC)C(=O)NC(=O)NC1=Nc1cccc(OC)c1	·	117.0*	·
CCCC(=O)Nc1ccc2c(c1)OC[C@@H](C)N(Cc1cc(-c3ccccc3)on1)C[C@@H](C)[C@H](OC)CN(C)C2=O	0.1	11.9	14.3
COc1ccc(/C(C)=N/NC(=O)c2ccc(CSc3cccc4cccnc34)cc2)cc1OC	·	-11.5	·
C[C@@H]1CN([C@H](C)CO)C(=O)c2cc(-c3ccccc3F)cnc2O[C@@H]1CN(C)C(=O)CN(C)C	0.0	18.2	-2.3
CC(=O)N1C=CN(C(C)=O)C(c2cn(C)c3ccccc23)C1c1cn(C)c2ccccc12 (centres undefined)	·	115.0*	·
COc1cccc(C#Cc2ccc3c(c2)[C@@H]2[C@@H](CCN2C(=O)c2ccc(F)cc2)[C@@H](CO)N3)c1	1.1	15.3	26.0*
O=C(COC(=O)c1ccccc1NC(=O)c1ccco1)Nc1ncc(Cl)cc1Cl	·	94.1*	·
COc1cccc(-c2ccc3c(c2)O[C@@H](CN(C)C)[C@@H](C)CN([C@@H](C)CO)S3(=O)=O)c1	-0.2	-3.2	-10.5
COC(=O)C1=C(C)N(Cc2ccc(Br)cc2)C(=S)NC1c1cccc(Br)c1 (centres undefined)	-0.2	·	42.0*
COc1ccccc1-c1ccccc1[C@@H]1[C@@H](CO)N(C(=O)C2CCC2)[C@H]1C#N	0.0	·	-10.5
COc1ccc(C#Cc2cnc3c(c2)C(=O)N([C@H](C)CO)C[C@@H](C)[C@H](CN(C)C(C)=O)O3)cc1	-0.3	37.3	8.9
COc1ccccc1CN1[C@H](CO)[C@@H](c2ccccc2)C12CN(C(C)=O)C2	-0.1	·	11.6
CCNC(=O)[C@@H]1[C@@H](CO)[C@@H]2Cn3c(ccc(-c4cccnc4)c3=O)[C@H]1N2Cc1ccccc1	-0.3	18.8	0.4
CC[C@]12c3[nH]c4ccc(Cl)cc4c3CCN1C(=O)[C@@H](CC(=O)NCCC1=CCCCC1)C[C@@H]2C(=O)N1CCN(C(=O)C2CC2)CC1	-0.1	-3.1	16.3
SMILES	E-selectin induc	Statin myotox sup	DENV2 CPE
CCC(=O)N(C)C[C@@H]1Oc2ncc(-c3ccc(C#N)cc3)cc2C(=O)N([C@H](C)CO)C[C@@H]1C	0.2	2.1	70.4*
C[C@H]1CN([C@@H](C)CO)C(=O)c2cc(NC(=O)CCC(F)(F)F)ccc2O[C@H]1CN(C)C(=O)Nc1cccc2ccccc12	-7.0	9.3	26.1*
COC(=O)C[C@H]1CC[C@H]2[C@@H](COC[C@@H](O)CN2CCC(F)(F)F)O1	-0.1	-26.0	-4.4
Cc1noc(C)c1NC(=O)Nc1ccc2c(c1)C(=O)N([C@H](C)CO)C[C@H](C)[C@H](CN(C)S(=O)(=O)c1cn(C)cn1)O2	-5.5	-23.2	-0.9
COCC(=O)N(C)C[C@H]1Oc2ncc(C#Cc3cccnc3)cc2C(=O)N([C@@H](C)CO)C[C@H]1C	1.8	-7.1	-5.3
C[C@H]1CCCCO[C@@H](CN(C)C)[C@@H](C)CN([C@@H](C)CO)C(=O)c2cc(NC(=O)c3ccncc3)ccc2O1	0.1	-26.4	11.9
CCc1ccccc1N(CC)C(=O)c1cn(C)c(=O)c2cc(OC)c(OC)cc12	·	94.9*	·
C[C@@H]1CCCCO[C@H](CN(C)C(=O)Nc2ccc(C(F)(F)F)cc2)[C@@H](C)CN([C@@H](C)CO)C(=O)c2cc(NS(=O)(=O)c3ccccc3)ccc2O1	0.6	·	-5.9
Cc1ccc(S(=O)(=O)N[C@H]2CC[C@H](CCNS(=O)(=O)Cc3ccccc3)O[C@H]2CO)cc1	-0.4	12.8	11.0
C[C@@H]1CCCCO[C@H](CN(C)C(=O)NC2CCCCC2)[C@H](C)CN([C@@H](C)CO)C(=O)c2cc(NC(=O)c3ccccc3)ccc2O1	0.2	·	42.6*
Cc1ccccc1S(=O)(=O)N1C[C@@H](O)COC[C@H]2O[C@H](CC(=O)N3CCC(Cc4ccccc4)CC3)CC[C@@H]21	0.1	11.5	67.7*
COCC(=O)N(C)C[C@H]1Oc2ncc(C3=CCCCC3)cc2C(=O)N([C@H](C)CO)C[C@H]1C	-1.2	18.7	-7.4
CO[C@@H]1CN(C)C(=O)c2cc(NS(C)(=O)=O)ccc2OC[C@@H](C)N(C(=O)c2ccc3c(c2)OCO3)C[C@@H]1C	?	-8.6	-6.4
CO[C@@H](CN(C)C(=O)c1cnccn1)[C@H](C)CN([C@@H](C)CO)S(=O)(=O)c1ccc(F)cc1	-0.1	1.2	26.7*
O=C(Nc1cc(F)ccc1F)N[C@H]1CC[C@H](CCNC(=O)c2cnccn2)O[C@H]1CO	-0.2	-6.0	-8.0
COc1ccc(NC(=O)CN(C)C(=O)CCSc2ccc(C)cc2)cc1	·	-6.0	61.9*
CCCCn1c(N)c(N(CC(C)C)C(=O)c2ccc(S(=O)(=O)N3CCCCC3)cc2)c(=O)[nH]c1=O	57.9*	1.2	4.1
Cc1nnsc1NC(=O)OCc1ccccc1Cl	·	0.1	·
Cn1cnc(S(=O)(=O)N2CCCCN3[C@H](C2)[C@H](c2ccc(C4=CCCC4)cc2)[C@@H]3CO)c1	·	·	-2.6
Cn1c(=O)c2cc(NC(=O)NCc3ccccc3)ccc2n1Cc1cccc(C(F)(F)F)c1	0.0	-2.7	10.0
CC(C)N(C[C@@H]1[C@@H](c2ccccc2)[C@@H](CO)N1S(C)(=O)=O)C(=O)CN(C)C	0.2	1.7	-5.1
